Where two headings read alike, the source gives them in different places.
Experiments:
[1] = Pharmacokinetic analysis of plasma FF-10101 concentration in trial participants; type: in vivo, human
FLT3 = molecular target: T1, FLT3 (Homo sapiens, UniProt P36888); assay: Plasma inhibitory activity; type: cell-based
T1 sequence (P36888 27-993): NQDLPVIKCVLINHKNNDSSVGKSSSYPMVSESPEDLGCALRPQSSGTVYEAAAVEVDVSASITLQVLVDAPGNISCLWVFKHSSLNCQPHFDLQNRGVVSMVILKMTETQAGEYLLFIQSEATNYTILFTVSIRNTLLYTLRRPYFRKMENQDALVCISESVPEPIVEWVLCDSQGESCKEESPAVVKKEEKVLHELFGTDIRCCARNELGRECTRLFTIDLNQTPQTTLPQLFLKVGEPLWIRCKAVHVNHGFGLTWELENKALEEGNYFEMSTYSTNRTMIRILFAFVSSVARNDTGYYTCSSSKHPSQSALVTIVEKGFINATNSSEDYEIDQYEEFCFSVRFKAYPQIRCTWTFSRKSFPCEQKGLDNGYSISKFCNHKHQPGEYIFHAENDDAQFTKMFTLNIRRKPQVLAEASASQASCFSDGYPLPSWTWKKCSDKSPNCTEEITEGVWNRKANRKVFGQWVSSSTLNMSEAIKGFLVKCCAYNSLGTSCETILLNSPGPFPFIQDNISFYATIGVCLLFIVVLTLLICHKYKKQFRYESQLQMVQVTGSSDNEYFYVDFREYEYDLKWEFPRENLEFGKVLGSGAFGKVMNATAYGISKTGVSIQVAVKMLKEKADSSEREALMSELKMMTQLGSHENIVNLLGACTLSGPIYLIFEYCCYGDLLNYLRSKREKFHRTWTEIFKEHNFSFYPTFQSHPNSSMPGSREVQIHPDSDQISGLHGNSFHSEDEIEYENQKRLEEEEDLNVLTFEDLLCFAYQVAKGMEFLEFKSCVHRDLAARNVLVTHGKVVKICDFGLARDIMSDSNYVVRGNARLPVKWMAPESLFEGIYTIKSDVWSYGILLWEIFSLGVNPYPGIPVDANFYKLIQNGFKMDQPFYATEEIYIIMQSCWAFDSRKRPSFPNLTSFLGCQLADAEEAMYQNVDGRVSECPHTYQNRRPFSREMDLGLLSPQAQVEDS
How it was run: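 Ex vivo surrogate for in vivo FLT3 inhibition. Participant plasma was prepared from lithium-heparin whole blood collected at cycle 1 time points, including pre-dose troughs on days 8 and 15. It was tested on FLT3-ITD Molm14 cells, and P-FLT3 was expressed as a percentage of baseline. Drug concentration in the same samples was measured by mass spectrometry and paired with PIA values across QD and BID cohorts.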

[2] = type: in vivo, human; details: for Aspartate aminotransferase elevation, related TEAE / Creatine kinase increase, related TEAE / Diarrhea, related TEAE / Nausea, related TEAE: 54 participants
[3] = test system: relapsed and/or refractory AML; assay: Phase 1 dose escalation: response in patients with R/R AML; type: in vivo, human
AML = details: cited from earlier work
FLT3-TKD mutations = details: cited from earlier work
[4] = 40 response-evaluable participants
[5] = participants with history of FLT3-mutated AML at FLT3-inhibitory doses (150 mg QD, 225 mg QD, 50 mg BID, 75 mg BID)

SMILES: CCCNc1nc(Nc2ccc(C#N)cc2)ncc1C#CCCCNC(=O)[C@H](C)N(C)C(=O)/C=C/CN(C)C [FF-10101]
- effect of food on absorption ([1]; after oral dosing): unaffected by food
- half-life ([1]; human, plasma, po): ~10 h
- dose levels at which inhibition of P-FLT3 was most effective (FLT3; PIA, escalating doses): 150 mg daily, 225 mg daily, 50 mg BID, and 75 mg BID
- plasma concentration of FF-10101 associated with more complete inhibition (PIA) (FLT3; cycle 1 plasma samples): > 100 ng/mL
- FF-10101 concentration achieving maximal trough suppression of P-FLT3 activity (FLT3; maximal trough suppression eg <5% of baseline): > 200 ng/mL
- participants with DLT ([2]; 50 mg BID cohort, grade 3 maculopapular rash): 1 of 7
- participants with DLTs ([2]; 100 mg BID cohort, 5 participants): 2 participants
- participants reporting at least 1 treatment emergent AE (TEAE) ([2]; 53 of 54 participants, all cohorts): 98.1%
- participants reporting diarrhea ([2]; <100 mg/dose): 21.2%
- Aspartate aminotransferase elevation, related TEAE ([2]; All grades): 14 (25.9) participants (%)
- Creatine kinase increase, related TEAE ([2]; All grades): 16 (29.6) participants (%)
- Diarrhea, related TEAE ([2]; All grades): 15 (27.8) participants (%)
- Nausea, related TEAE ([2]; All grades): 19 (35.2) participants (%)
- Aspartate aminotransferase elevation, related TEAE ([2]; Grade 1-2): 10 (18.5) participants (%)
- Creatine kinase increase, related TEAE ([2]; Grade 1-2): 11 (20.4) participants (%)
- Diarrhea, related TEAE ([2]; Grade 1-2): 13 (24.1) participants (%)
- Nausea, related TEAE ([2]; Grade 1-2): 19 (35.2) participants (%)
- Aspartate aminotransferase elevation, related TEAE ([2]; Grade ≥3): 4 (7.4) participants (%)
- Creatine kinase increase, related TEAE ([2]; Grade ≥3): 5 (9.3) participants (%)
- Diarrhea, related TEAE ([2]; Grade ≥3): 2 (3.7) participants (%)
- Nausea, related TEAE ([2]; Grade ≥3): 0 (0) participants (%)
- participants with grade 3 diarrhea ([2]; all cohorts): 4 participants
- recommended phase 2 dose (RP2D) ([2]; oral): 75 mg BID
- maximum tolerated dose (MTD) ([2]; oral, 28-day cycles): 75 mg BID
- participants reporting grade 1-3 diarrhea ([2]; ≥100 mg/dose (100 mg QD, 150 mg QD, 225 mg QD, 100 mg BID)): 76.2%
- number of CR [3, 4]: 1
- number of CRh [3, 4]: 1
- number of CRp [3, 4]: 2
- number of PR [3, 4]: 1
- overall response rate (CR + CRh + CRp + PR) [3, 4]: 12.5%
- number of CR [3, 5]: 1
- number of CRp [3, 5]: 2
- number of PR [3, 5]: 1

SMILES: CO[C@@H]1[C@H](N(C)C(=O)c2ccccc2)C[C@H]2O[C@]1(C)n1c3ccccc3c3c4c(c5c6ccccc6n2c5c31)C(=O)NC4 [Midostaurin]
- single-agent activity (AML): no single-agent activity

SMILES: CNC(=O)c1cc(Oc2ccc(NC(=O)Nc3ccc(Cl)c(C(F)(F)F)c3)cc2)ccn1 [Sorafenib]
- activity against FLT3-TKD mutations (FLT3-TKD mutations): inactive

— publication PMC11131057 (Blood Advances, 2024)
